A short description of data set [1]: Cytotoxicity against rat L6 cells after 72 hrs by Alamar blue resazurin assay. The data set is classed as cell-based. The conditions noted are these: read-out: TD50.
Data set [2] addresses Protease (Human immunodeficiency virus 1) (UniProt Q9YQ12). The experiment in a line: Inhibition of recombinant HIV1 protease at 50 nM. The gist of the method: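 Recombinant HIV-1 PR (2 μg/mL stock) was mixed with inhibitor (500 nM solution in DMSO) in MES–NaOH pH 5.5 buffer containing DTT, EDTA and 1 M NaCl. The reaction was started with substrate H-Lys-Ala-Arg-Val-Tyr-Phe(p-NO₂)-Glu-Ala-Nle-NH₂ (1.0 mM solution) and run 15 min at 37 °C, then stopped with 1M HCl. The cleaved N-terminal fragment was quantified by reversed-phase C18 HPLC.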

Data set [3] has as its system Plasmodium falciparum. Kind of data set: Antimalarial activity against chloroquine-sensitive Plasmodium falciparum NF54 in type O+ human erythrocytes after 48 hrs as reduced [3H]hypoxanthine uptake. The format is functional, organism-based. The gist of the method: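 NF54 parasites grown in 2.4% O+ human erythrocyte suspension in RPMI 1640 with 25 mM HEPES, 27 mM NaHCO3, 10% heat-inactivated O+ human serum, under 3% O2/4% CO2/93% N2. Compounds serially diluted in 0.2% DMSO medium, incubated with culture 48 h, then 0.6 μCi [3H]hypoxanthine added for 20 h. Harvested on glass filters, scintillation counted. IC50 from dose-response curves.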

For data set [4], the target named is Plasmepsin II (Plasmodium falciparum, UniProt P46925). The experiment in a line: Inhibition of Plasmodium falciparum plasmepsin-2. The gist of the method:
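Plm II (400 nM) hydrolysis of chromogenic substrate H-Ala-Leu-Glu-Arg-Thr-Phe-Phe(p-NO2)-Ser-Phe-Pro-Thr-OH (163 μM) in 10 mM sodium formate pH 4.0, 2% DMSO, 25 °C, with increasing inhibitor. Rates fitted to tight-binding competitive inhibition equations for Ki.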

From ChEMBL document CHEMBL1151686, “Antimalarial activity enhancement in hydroxymethylcarbonyl (HMC) isostere-based dipeptidomimetics targeting malarial aspartic protease plasmepsin” (Bioorg Med Chem, 2008) come the findings set out here.

Molecules are shown by their SMILES.

Sequence of Protease (Human immunodeficiency virus 1) (Q9YQ12 as listed by the source): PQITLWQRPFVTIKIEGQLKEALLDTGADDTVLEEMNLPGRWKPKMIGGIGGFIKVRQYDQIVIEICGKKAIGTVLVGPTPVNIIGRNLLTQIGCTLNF
Sequence of Plasmepsin II (P46925 whole entry): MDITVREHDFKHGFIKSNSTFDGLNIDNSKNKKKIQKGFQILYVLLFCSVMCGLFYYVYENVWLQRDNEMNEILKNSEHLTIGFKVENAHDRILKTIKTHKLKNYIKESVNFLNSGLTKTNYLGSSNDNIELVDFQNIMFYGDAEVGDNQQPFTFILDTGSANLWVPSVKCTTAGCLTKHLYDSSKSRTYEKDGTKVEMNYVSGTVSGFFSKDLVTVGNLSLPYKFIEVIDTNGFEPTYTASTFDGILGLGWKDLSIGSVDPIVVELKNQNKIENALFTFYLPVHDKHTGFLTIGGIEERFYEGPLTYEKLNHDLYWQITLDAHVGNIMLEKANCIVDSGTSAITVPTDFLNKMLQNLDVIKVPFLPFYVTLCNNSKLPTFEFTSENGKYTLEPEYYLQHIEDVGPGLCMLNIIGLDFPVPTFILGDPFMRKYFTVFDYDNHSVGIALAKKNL

The term inhibition denotes the change of the read-out against control, counted positive when it falls. Usually EC50 stands for the concentration needed to bring the measured effect to its halfway point. Low readings indicate a more potent agent, high ones a less potent agent. As usually defined, the Ki is the dissociation constant of the complex between target and ligand, obtained from inhibition or displacement. A lower Ki goes with higher affinity. For `CCCCCNc1cc(C)c(OCC(=O)N[C@@H](Cc2ccccc2)[C@H](O)C(=O)N2CSC(C)(C)[C@H]2C(=O)N[C@H]2c3ccccc3C[C@H]2O)c(C)c1`, the CC50 at 72 h in data set [1] is 12000 nM. Moreover, the inhibition in data set [2] was found to be 78%. In data set [3], this molecule returned an EC50 of 430 nM. Moreover, in data set [4], the affinity corresponds to a Ki of 26 nM.
